Experimental data published in PMC6944222 (Toxicological Sciences, 2019).

What was measured:
[1] = IVIVE of total hepatic intrinsic clearance; type: in vitro ADME, human; settings: for Hepatic CLint_vivo: model estimated; for total CLint_vivo estimated with HLMs and cytosol (subcellular fraction): subcellular fraction-based IVIVE
Summary of the method: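 Pooled human liver microsomes and cytosol from 150 adults (75 male, 75 female). […] In vitro CLint was scaled to the in vivo hepatic value using microsomal or cytosolic protein content and liver weight. Enzyme ontogeny was expressed as a fraction of adult expression.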

[2] = test system: expressed human CYP and CES enzymes; type: in vitro ADME; settings: for total in vivo CLint estimated with expressed enzymes: expressed enzyme-based IVIVE; for metabolism profile (enzymes responsible): human hepatic CYP and CES enzymes
[3] = stated as known, no reference given; cited from earlier work
[4] = ref Willemin et al. (2015); cited from earlier work

| SMILES | Hepatic CLint_vivo ([1]; person five) [L/h] | Hepatic CLint_vivo ([1]; person four) [L/h] | Hepatic CLint_vivo ([1]; person one) [L/h] | Hepatic CLint_vivo ([1]; person six) [L/h] | Hepatic CLint_vivo ([1]; person three) [L/h] | Hepatic CLint_vivo ([1]; person two) [L/h] | total CLint_vivo estimated with HLMs and cytosol (subcellular fraction) [1] | total in vivo CLint estimated with expressed enzymes [2] | log Kow [3] | contribution of CES enzymes to human hepatic metabolism ([2]; IVIVE of expressed enzyme data) | metabolism profile (enzymes responsible) [2] | in vivo CLint in cryopreserved hepatocytes [4] [l/h/kg liver] |
| --- | --- | --- | --- | --- | --- | --- | --- | --- | --- | --- | --- | --- |
| CC1(C)[C@H](C(=O)O[C@H](C#N)c2cccc(Oc3ccccc3)c2)[C@@H]1C=C(Br)Br [DLM, deltamethrin] | 2066 | 1282 | 375 | 2417 | 565 | 224 | 7,418 l/h/kg liver | 36,782 l/h/kg liver | 4.61 | – | – | – |
| CC1(C)[C@H](C(=O)OCc2cccc(Oc3ccccc3)c2)[C@@H]1C=C(Cl)Cl [CPM, cis-permethrin] | 186 | 115 | 34 | 217 | 51 | 20 | 6,68 l/h/kg liver | 70,481 l/h/kg liver | 6.1 | more than 70% | metabolized by CYP and CES enzymes | 60 |
| Cc1c(COC(=O)[C@@H]2[C@H](/C=C(\Cl)C(F)(F)F)C2(C)C)cccc1-c1ccccc1 (racemic) [Bifenthrin, bifenthrin] | 58 | 36 | 10 | 67 | 16 | 5 | – | 145 l/h/kg liver | – | – | metabolized only by CYP enzymes | – |
